The nature of experiment [1]: Inhibition of rice alpha-glucosidase assessed as glucose release by Glucose B-test. Also on record: species or system Oryza sativa. An outline of the steps:
(§1)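 Disaccharide substrate suited to each enzyme, at that enzyme's optimum pH. Released D-glucose was measured colorimetrically with the Glucose B-test.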

Experiment [2] in a line: Inhibition of Aspergillus niger amyloglucosidase assessed as glucose release by Glucose B-test. Put shortly: as §1
In experiment [3] the target is T1, Beta-galactosidase (Bos taurus) (UniProt Q58D55).
T1 sequence (whole entry): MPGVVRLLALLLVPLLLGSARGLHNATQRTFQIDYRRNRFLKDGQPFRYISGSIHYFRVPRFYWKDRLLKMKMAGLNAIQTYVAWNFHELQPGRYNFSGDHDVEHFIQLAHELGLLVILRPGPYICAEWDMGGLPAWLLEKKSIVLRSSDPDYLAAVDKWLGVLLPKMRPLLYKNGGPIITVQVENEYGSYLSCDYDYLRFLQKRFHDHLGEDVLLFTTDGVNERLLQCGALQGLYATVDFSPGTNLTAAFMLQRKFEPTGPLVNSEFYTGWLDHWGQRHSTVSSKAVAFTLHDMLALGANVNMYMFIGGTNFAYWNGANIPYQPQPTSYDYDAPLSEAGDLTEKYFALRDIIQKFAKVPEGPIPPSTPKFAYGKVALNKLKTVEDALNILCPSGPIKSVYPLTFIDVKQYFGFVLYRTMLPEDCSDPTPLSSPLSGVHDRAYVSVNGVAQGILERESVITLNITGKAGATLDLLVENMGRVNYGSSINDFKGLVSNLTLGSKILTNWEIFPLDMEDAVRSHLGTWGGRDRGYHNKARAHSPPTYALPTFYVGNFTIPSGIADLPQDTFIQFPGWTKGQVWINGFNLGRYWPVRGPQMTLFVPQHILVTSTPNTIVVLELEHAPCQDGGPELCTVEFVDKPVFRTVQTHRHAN
The experiment in a line: Inhibition of bovine liver beta-galactosidase assessed as p-nitrophenol release at 1000 uM by spectrophotometrically. An outline of the steps: (§2)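 Assayed with the appropriate p-nitrophenyl glycoside substrate at each enzyme's optimum pH.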

Experiment [4] in a line: Inhibition of rat epididymis alpha-mannosidase assessed as p-nitrophenol release by spectrophotometrically.
Experiment [5] can be described thus: Inhibition of yeast isomaltase alpha-glucosidase assessed as glucose release by Glucose B-test.
Experiment [6] addresses Alpha-galactosidase (Coffea arabica) (UniProt Q42656). The experiment in a line: Inhibition of coffee bean alpha-galactosidase assessed as p-nitrophenol release at 1000 uM by spectrophotometrically. Put shortly: as §2
The target in a further experiment is T2, Beta-mannosidase (Rattus norvegicus, UniProt Q4FZV0).
T2 sequence (Q4FZV0 whole entry): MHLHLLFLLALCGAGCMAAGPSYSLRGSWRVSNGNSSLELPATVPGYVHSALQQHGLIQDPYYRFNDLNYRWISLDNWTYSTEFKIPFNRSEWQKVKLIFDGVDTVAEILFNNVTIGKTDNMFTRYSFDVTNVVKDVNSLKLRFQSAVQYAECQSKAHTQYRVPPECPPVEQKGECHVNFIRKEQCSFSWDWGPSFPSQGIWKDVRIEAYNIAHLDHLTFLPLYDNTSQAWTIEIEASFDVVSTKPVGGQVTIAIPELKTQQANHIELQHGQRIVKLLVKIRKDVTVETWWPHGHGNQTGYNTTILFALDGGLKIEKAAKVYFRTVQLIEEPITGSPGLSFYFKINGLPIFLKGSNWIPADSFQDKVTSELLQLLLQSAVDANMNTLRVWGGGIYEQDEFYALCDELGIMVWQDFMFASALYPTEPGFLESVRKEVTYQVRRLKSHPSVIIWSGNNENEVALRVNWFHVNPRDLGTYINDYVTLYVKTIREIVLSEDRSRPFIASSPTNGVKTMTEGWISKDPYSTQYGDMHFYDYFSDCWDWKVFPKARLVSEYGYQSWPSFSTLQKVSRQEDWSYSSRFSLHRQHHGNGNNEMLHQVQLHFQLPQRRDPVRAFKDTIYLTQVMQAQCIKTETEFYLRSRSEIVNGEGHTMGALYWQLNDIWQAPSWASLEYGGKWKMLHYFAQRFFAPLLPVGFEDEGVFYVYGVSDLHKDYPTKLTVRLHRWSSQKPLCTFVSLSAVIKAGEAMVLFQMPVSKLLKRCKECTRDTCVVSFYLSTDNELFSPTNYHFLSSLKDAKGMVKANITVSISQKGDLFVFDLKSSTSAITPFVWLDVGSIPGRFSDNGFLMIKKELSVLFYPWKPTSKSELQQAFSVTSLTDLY
Kind of experiment: Inhibition of rat epididymis beta-mannosidase assessed as p-nitrophenol release by spectrophotometrically.

A further experiment concerns the target T3, Uncharacterized protein (Sus scrofa, UniProt I3LIR5).
T3 sequence (I3LIR5 whole entry): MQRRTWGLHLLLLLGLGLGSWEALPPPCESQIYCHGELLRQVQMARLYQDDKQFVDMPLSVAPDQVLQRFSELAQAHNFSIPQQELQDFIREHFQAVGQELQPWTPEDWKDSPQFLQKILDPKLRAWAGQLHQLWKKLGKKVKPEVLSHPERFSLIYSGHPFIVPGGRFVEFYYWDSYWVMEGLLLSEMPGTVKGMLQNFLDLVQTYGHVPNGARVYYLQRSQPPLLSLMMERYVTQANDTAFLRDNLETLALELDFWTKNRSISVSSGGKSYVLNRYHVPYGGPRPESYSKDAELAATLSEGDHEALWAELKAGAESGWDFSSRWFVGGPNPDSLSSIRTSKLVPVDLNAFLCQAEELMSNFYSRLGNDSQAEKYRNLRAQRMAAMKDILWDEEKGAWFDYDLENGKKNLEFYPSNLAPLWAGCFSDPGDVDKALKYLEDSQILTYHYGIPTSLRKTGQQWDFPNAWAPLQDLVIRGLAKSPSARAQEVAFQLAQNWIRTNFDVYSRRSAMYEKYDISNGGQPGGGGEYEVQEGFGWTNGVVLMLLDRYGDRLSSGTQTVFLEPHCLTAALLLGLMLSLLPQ
The experiment in a line: Inhibition of pig kidney trehalase assessed as p-nitrophenol release by spectrophotometrically.

In experiment [7] the target is T4, Tissue alpha-L-fucosidase (Bos taurus) (UniProt Q2KIM0).
T4 sequence (whole entry): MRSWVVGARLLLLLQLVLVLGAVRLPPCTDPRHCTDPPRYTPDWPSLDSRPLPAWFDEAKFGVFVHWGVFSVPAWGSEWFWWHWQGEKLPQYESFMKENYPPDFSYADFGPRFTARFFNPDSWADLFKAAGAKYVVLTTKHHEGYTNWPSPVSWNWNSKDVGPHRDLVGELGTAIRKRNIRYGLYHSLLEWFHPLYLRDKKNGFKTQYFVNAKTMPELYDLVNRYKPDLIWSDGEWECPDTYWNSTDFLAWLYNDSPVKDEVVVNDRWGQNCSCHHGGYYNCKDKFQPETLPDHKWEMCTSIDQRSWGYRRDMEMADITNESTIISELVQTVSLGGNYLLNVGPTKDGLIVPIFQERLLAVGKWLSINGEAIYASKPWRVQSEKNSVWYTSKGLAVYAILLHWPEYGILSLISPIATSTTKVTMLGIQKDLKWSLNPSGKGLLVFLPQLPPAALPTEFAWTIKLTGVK
Kind of experiment: Inhibition of bovine epididymis alpha-L-fucosidase assessed as p-nitrophenol release at 1000 uM by spectrophotometrically. Put shortly: as §2

The target in another experiment is Alpha-glucosidase MAL62 (Saccharomyces cerevisiae, UniProt P07265). The experiment in a line: Inhibition of yeast maltase alpha-glucosidase assessed as glucose release by Glucose B-test.
The nature of experiment [8]: Inhibition of yeast alpha-glucosidase assessed as p-nitrophenol release by spectrophotometrically. Also on record: species or system Saccharomyces cerevisiae. An outline of the steps: as §2
Experiment [9] deals with Lysosomal alpha-glucosidase (Rattus norvegicus) (UniProt Q6P7A9). The experiment in a line: Inhibition of rat intestinal maltase assessed as glucose release at 1000 uM by Glucose B-test. An outline of the steps:
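Enzyme source was brush border membranes prepared from rat small intestine. Maltase, sucrase and isomaltase activities were read with the matching disaccharide substrate at each enzyme's optimum pH, and liberated D-glucose was quantified colorimetrically by Glucose B-test.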

The target in experiment [10] is T5, Sucrase-isomaltase, intestinal (Rattus norvegicus, UniProt P23739). The experiment in a line: Inhibition of rat intestinal isomaltase assessed as glucose release by Glucose B-test.
The subject of a further experiment is Oryza sativa. The experiment in a line: Inhibition of rice alpha-glucosidase assessed as glucose release at 1000 uM by Glucose B-test. Put shortly: as §1
In experiment [11] the target is T5, Sucrase-isomaltase, intestinal. Kind of experiment: Inhibition of rat intestinal sucrase assessed as glucose release by Glucose B-test.
For a further experiment, the species on record is Rattus norvegicus. Kind of experiment: Inhibition of rat epididymis alpha-mannosidase assessed as p-nitrophenol release at 1000 uM by spectrophotometrically.
For experiment [12], the target named is T6, Beta-mannosidase (Rattus norvegicus) (UniProt Q4FZV0).
T6 sequence (whole entry): T2 sequence (Q4FZV0 whole entry)
Kind of experiment: Inhibition of rat epididymis beta-mannosidase assessed as p-nitrophenol release at 1000 uM by spectrophotometrically.

In another experiment the target is Alpha-galactosidase (Coffea arabica, UniProt Q42656). Kind of experiment: Inhibition of coffee bean alpha-galactosidase assessed as p-nitrophenol release by spectrophotometrically. An outline of the steps:
as §2

Experiment [13] has as its target T7, Uncharacterized protein (Sus scrofa) (UniProt I3LIR5).
T7 sequence (whole entry): T3 sequence (I3LIR5 whole entry)
The experiment in a line: Inhibition of pig kidney trehalase assessed as p-nitrophenol release at 1000 uM by spectrophotometrically.

Chain of Alpha-glucosidase MAL62 (P07265 whole entry): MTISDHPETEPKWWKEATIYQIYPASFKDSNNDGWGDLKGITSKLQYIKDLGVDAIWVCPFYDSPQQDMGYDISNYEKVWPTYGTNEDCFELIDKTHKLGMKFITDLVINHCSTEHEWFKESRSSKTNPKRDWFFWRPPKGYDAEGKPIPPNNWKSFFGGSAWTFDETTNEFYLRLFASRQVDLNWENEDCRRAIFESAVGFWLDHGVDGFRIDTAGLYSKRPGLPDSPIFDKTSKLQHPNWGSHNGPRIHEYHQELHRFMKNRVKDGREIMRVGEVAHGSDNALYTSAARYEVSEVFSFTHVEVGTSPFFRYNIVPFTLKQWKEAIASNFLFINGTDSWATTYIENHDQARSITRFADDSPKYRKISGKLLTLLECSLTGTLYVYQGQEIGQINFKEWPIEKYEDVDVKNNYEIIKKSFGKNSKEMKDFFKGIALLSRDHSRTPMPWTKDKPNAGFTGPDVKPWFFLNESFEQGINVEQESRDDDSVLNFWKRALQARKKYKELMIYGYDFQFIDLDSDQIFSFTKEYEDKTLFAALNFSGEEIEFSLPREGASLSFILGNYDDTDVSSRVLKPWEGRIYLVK
T5 sequence (P23739 1-1013 limits assumed): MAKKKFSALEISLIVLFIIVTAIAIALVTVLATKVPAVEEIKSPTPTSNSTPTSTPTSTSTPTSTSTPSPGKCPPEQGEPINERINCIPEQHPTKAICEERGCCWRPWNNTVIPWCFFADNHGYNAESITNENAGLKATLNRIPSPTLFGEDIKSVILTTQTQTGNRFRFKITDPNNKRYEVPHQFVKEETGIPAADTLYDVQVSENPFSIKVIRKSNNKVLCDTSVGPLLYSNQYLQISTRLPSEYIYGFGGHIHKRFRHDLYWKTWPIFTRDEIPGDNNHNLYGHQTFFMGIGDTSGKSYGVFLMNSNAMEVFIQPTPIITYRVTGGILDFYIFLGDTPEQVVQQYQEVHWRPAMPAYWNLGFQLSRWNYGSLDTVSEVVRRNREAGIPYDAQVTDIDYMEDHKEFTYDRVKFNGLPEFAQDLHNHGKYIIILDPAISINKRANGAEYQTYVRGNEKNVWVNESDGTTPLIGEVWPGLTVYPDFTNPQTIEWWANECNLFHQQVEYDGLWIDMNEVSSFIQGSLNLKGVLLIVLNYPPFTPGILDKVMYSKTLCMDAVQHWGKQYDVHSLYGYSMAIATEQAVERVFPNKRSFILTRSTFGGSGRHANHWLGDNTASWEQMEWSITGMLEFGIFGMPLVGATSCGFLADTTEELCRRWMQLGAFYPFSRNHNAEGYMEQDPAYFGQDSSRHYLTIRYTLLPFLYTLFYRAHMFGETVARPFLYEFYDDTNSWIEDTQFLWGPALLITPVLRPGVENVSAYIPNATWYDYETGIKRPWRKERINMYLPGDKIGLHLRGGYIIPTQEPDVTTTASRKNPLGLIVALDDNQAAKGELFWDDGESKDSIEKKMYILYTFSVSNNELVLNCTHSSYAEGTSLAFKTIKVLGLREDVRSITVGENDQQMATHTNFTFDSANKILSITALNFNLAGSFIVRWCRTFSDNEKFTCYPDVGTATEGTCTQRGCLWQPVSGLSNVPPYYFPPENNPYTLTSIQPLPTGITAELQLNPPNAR
T5 sequence (P23739 1014-1841 limits assumed): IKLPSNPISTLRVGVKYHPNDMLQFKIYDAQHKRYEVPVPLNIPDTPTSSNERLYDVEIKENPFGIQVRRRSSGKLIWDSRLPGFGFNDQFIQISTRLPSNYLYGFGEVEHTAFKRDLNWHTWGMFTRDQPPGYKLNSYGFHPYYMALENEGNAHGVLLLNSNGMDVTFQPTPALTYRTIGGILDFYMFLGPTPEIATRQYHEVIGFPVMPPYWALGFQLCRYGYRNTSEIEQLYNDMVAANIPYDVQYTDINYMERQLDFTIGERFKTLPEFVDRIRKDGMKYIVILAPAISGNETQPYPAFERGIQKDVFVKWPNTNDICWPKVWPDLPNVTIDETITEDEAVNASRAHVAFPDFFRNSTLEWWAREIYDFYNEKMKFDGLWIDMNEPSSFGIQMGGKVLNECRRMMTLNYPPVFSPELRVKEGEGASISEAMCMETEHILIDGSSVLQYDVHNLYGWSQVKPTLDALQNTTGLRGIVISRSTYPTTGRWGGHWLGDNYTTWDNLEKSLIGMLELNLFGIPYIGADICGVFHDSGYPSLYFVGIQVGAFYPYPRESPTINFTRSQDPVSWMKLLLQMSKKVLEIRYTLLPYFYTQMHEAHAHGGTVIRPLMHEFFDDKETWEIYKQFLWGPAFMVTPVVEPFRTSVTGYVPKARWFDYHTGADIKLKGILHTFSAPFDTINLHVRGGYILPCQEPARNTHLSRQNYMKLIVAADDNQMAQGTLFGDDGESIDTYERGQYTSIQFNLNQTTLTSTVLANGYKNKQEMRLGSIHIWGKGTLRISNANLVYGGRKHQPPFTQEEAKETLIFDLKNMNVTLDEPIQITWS
Chain of Alpha-galactosidase (Q42656 whole entry): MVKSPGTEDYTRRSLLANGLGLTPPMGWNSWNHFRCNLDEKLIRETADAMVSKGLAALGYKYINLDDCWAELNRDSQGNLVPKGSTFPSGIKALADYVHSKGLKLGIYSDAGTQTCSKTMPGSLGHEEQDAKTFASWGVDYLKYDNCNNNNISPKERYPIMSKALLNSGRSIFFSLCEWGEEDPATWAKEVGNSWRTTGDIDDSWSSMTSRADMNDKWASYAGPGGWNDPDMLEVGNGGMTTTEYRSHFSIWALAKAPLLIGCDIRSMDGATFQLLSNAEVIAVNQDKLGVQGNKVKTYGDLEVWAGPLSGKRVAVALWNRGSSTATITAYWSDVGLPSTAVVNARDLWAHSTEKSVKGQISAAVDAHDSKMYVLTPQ
Chain of Lysosomal alpha-glucosidase (Rattus norvegicus) (Q6P7A9 whole entry): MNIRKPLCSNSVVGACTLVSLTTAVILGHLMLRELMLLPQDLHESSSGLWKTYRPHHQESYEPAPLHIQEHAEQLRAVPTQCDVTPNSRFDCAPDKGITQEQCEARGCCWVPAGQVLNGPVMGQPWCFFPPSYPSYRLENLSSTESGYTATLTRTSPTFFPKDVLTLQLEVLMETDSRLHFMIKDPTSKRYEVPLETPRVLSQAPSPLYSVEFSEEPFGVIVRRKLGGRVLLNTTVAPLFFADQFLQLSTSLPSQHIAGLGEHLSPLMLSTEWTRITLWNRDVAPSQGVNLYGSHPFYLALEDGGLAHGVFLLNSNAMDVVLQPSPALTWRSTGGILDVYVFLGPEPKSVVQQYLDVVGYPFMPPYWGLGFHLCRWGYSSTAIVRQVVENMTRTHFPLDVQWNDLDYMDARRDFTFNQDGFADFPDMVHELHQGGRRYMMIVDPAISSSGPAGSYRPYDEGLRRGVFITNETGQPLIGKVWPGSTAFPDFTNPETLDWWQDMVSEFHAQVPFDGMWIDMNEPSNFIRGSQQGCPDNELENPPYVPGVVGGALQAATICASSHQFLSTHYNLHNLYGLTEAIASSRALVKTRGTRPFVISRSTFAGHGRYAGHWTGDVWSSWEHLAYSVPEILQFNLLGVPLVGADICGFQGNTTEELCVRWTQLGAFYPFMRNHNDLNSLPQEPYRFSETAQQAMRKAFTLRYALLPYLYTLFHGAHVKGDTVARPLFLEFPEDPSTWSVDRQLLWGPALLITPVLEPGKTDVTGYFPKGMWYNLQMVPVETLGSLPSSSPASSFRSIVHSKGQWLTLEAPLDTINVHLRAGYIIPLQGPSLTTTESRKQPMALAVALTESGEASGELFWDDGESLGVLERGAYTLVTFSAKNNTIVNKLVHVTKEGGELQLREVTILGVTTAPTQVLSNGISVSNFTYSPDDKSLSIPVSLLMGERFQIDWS
Chain of Alpha-galactosidase (Coffea arabica) (Q42656 16-378 limits assumed): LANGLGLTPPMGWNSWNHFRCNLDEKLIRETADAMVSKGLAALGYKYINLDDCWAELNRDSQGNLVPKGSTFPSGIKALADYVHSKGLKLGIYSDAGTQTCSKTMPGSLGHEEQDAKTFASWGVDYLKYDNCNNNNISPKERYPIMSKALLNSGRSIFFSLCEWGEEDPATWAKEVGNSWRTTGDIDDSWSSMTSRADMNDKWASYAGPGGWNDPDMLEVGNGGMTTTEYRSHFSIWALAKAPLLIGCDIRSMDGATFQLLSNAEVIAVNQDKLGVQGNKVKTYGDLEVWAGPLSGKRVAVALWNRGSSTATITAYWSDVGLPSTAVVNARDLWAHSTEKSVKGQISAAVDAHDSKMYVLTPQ

Regarding `OC[C@H]1NC[C@@H](O)[C@@H]1O`, the IC50 is 120 µM in [1]; 400 µM in experiment [2]; 150 µM in [4]; 0.11 µM in experiment [5]; 290 µM on Beta-mannosidase; 2.5 µM on Uncharacterized protein. Further, the IC50 worked out at 0.84 µM on Alpha-glucosidase MAL62 and 1.2 µM in experiment [8]. Further, the inhibition in experiment [3], in [6] and in experiment [7] was below 50% throughout.
Regarding `OCCN1C[C@@H](O)[C@H](O)[C@H]1CO`, the inhibition (in [9]; in experiment [3]; with Oryza sativa; in the experiment filed under Rattus norvegicus; in experiment [12]; in experiment [7]) was below 50% in each case. The inhibition in [13] is below 50%. For the same compound, the IC50 in experiment [2] worked out at 620 µM; in experiment [10], 84 µM; in experiment [5], 12 µM; in experiment [11] it was 250 µM; on Alpha-glucosidase MAL62 it was 78 µM; in experiment [8], 290 µM. For the same compound, the IC50 on Alpha-galactosidase turned out to be 700 µM.

The values are drawn from ChEMBL document CHEMBL1148104, “New sugar-mimic alkaloids from the pods of Angylocalyx pynaertii” (J Nat Prod, 2002).
